Converted amounts (≈) assume the structure as drawn.
How the values were obtained:
Type in all cases: functional
[1] = test system: Streptococcus pneumoniae; test: Antibacterial activity against Streptococcus pneumoniae ATCC 49619 isolate 106
Procedure, shortened: (§1)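 MIC by broth microdilution in liquid medium per CLSI, in cation-adjusted Mueller Hinton broth made fresh and held at 4 °C before testing. Horse blood (defibrinated) added to the medium where appropriate. Runs were accepted only when the comparator antibiotics and ATCC QC strains fell within their recommended ranges.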

[2] = test system: Streptococcus pneumoniae; test: Antibacterial activity against tetracycline-resistant Streptococcus pneumoniae isolate 160 expressing tetM gene
[3] = test system: Escherichia coli; test: Antibacterial activity against Escherichia coli ATCC 25922 isolate 107; procedure, shortened: as §1
[4] = test system: Staphylococcus aureus; test: Antibacterial activity against tetracycline-resistant Staphylococcus aureus isolate SA158 expressing TetK gene
[5] = test system: Escherichia coli; test: Antibacterial activity against Escherichia coli isolate EC155 expressing tetA gene; procedure, shortened: as §1
[6] = test system: Staphylococcus aureus; test: Antibacterial activity against tetracycline-susceptible Staphylococcus aureus ATCC 13709 Smith isolate SA100
Procedure, shortened: (§2)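 Broth microdilution MIC following CLSI methods in cation-adjusted Mueller Hinton broth, prepared fresh and held at 4 °C before testing. Defibrinated horse blood added to the medium where appropriate. Runs accepted when quality control ranges for comparator antibiotics and ATCC QC strains were met.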

[7] = test system: Staphylococcus aureus; test: Antibacterial activity against tetracycline-resistant Staphylococcus aureus isolate SA161 expressing TetM gene; procedure, shortened: as §2
[8] = test system: Klebsiella pneumoniae; test: Antibacterial activity against Klebsiella pneumoniae ATCC 13883; procedure, shortened: as §1

## CN(C)[C@@H]1C(O)=C(C(N)=O)C(=O)[C@@]2(O)C(O)=C3C(=O)c4c(O)c(NS(=O)(=O)c5ccccc5)cc(F)c4C[C@H]3C[C@@H]12
[1]
  MIC: 0.25 µg/mL (≈ 0.425 µM)
[2]
  MIC: 0.25 µg/mL (≈ 0.425 µM)
[3]
  MIC: 32 µg/mL (≈ 54.5 µM)
[4]
  MIC: 0.5 µg/mL (≈ 0.851 µM)
[5]
  MIC: > 32 µg/mL
[6]
  MIC: 0.5 µg/mL (≈ 0.851 µM)
[7]
  MIC: 1 µg/mL (≈ 1.7 µM)
[8]
  MIC: > 32 µg/mL

## CN(C)[C@@H]1C(O)=C(C(N)=O)C(=O)[C@@]2(O)C(O)=C3C(=O)c4c(O)c(NS(=O)(=O)c5cccs5)cc(F)c4C[C@H]3C[C@@H]12
[1]
  MIC: 0.25 µg/mL (≈ 0.421 µM)
[2]
  MIC: 1 µg/mL (≈ 1.68 µM)
[3]
  MIC: > 32 µg/mL
[4]
  MIC: 0.5 µg/mL (≈ 0.842 µM)
[5]
  MIC: > 32 µg/mL
[6]
  MIC: 0.5 µg/mL (≈ 0.842 µM)
[7]
  MIC: 1 µg/mL (≈ 1.68 µM)
[8]
  MIC: > 32 µg/mL

## CN(C)[C@@H]1C(O)=C(C(N)=O)C(=O)[C@@]2(O)C(O)=C3C(=O)c4c(O)c(Nc5ccncn5)cc(F)c4C[C@H]3C[C@@H]12
[1]
  MIC: 0.063 µg/mL (≈ 0.12 µM)
[2]
  MIC: 0.5 µg/mL (≈ 0.951 µM)
[3]
  MIC: 2 µg/mL (≈ 3.81 µM)
[4]
  MIC: 2 µg/mL (≈ 3.81 µM)
[5]
  MIC: > 32 µg/mL
[6]
  MIC: 0.25 µg/mL (≈ 0.476 µM)
[7]
  MIC: 2 µg/mL (≈ 3.81 µM)
[8]
  MIC: 8 µg/mL (≈ 15.2 µM)

## CN(C)[C@@H]1C(O)=C(C(N)=O)C(=O)[C@@]2(O)C(O)=C3C(=O)c4c(O)c(NCCNC(C)(C)C)cc(F)c4C[C@H]3C[C@@H]12
[1]
  MIC: 0.125 µg/mL (≈ 0.229 µM)
[2]
  MIC: 0.25 µg/mL (≈ 0.457 µM)
[3]
  MIC: 2 µg/mL (≈ 3.66 µM)
[4]
  MIC: 1 µg/mL (≈ 1.83 µM)
[5]
  MIC: 16 µg/mL (≈ 29.3 µM)
[6]
  MIC: 1 µg/mL (≈ 1.83 µM)
[7]
  MIC: 4 µg/mL (≈ 7.32 µM)
[8]
  MIC: 8 µg/mL (≈ 14.6 µM)

## CN(C)[C@@H]1C(O)=C(C(N)=O)C(=O)[C@@]2(O)C(O)=C3C(=O)c4c(O)c(N)cc(F)c4C[C@H]3C[C@@H]12
[1]
  MIC: 0.25 µg/mL (≈ 0.559 µM)
[2]
  MIC: 4 µg/mL (≈ 8.94 µM)
[3]
  MIC: 2 µg/mL (≈ 4.47 µM)
[4]
  MIC: 2 µg/mL (≈ 4.47 µM)
[5]
  MIC: 32 µg/mL (≈ 71.5 µM)
[6]
  MIC: 0.25 µg/mL (≈ 0.559 µM)
[7]
  MIC: 2 µg/mL (≈ 4.47 µM)
[8]
  MIC: 4 µg/mL (≈ 8.94 µM)

## CN(C)[C@@H]1C(O)=C(C(N)=O)C(=O)[C@@]2(O)C(O)=C3C(=O)c4c(O)c(NC(=O)c5ccccc5)cc(F)c4C[C@H]3C[C@@H]12
[1]
  MIC: 16 µg/mL (≈ 29 µM)
[2]
  MIC: 16 µg/mL (≈ 29 µM)
[3]
  MIC: > 32 µg/mL
[4]
  MIC: 0.5 µg/mL (≈ 0.907 µM)
[5]
  MIC: > 32 µg/mL
[6]
  MIC: 0.25 µg/mL (≈ 0.453 µM)
[7]
  MIC: 0.25 µg/mL (≈ 0.453 µM)
[8]
  MIC: > 32 µg/mL

## CN(C)[C@@H]1C(O)=C(C(N)=O)C(=O)[C@@]2(O)C(O)=C3C(=O)c4c(O)c(NC(=O)c5cccc(C(F)(F)F)c5)cc(F)c4C[C@H]3C[C@@H]12
[1]
  MIC: > 32 µg/mL
[2]
  MIC: > 32 µg/mL
[3]
  MIC: > 32 µg/mL
[4]
  MIC: 0.13 µg/mL (≈ 0.21 µM)
[5]
  MIC: > 32 µg/mL
[6]
  MIC: 0.25 µg/mL (≈ 0.404 µM)
[7]
  MIC: 0.5 µg/mL (≈ 0.807 µM)
[8]
  MIC: > 32 µg/mL

## COc1cccc(C(=O)Nc2cc(F)c3c(c2O)C(=O)C2=C(O)[C@]4(O)C(=O)C(C(N)=O)=C(O)[C@@H](N(C)C)[C@@H]4C[C@@H]2C3)c1
[1]
  MIC: > 32 µg/mL
[2]
  MIC: > 32 µg/mL
[3]
  MIC: > 32 µg/mL
[4]
  MIC: 0.13 µg/mL (≈ 0.224 µM)
[5]
  MIC: > 32 µg/mL
[6]
  MIC: 0.13 µg/mL (≈ 0.224 µM)
[7]
  MIC: 0.25 µg/mL (≈ 0.43 µM)
[8]
  MIC: > 32 µg/mL

## CN(C)c1ccccc1C(=O)Nc1cc(F)c2c(c1O)C(=O)C1=C(O)[C@]3(O)C(=O)C(C(N)=O)=C(O)[C@@H](N(C)C)[C@@H]3C[C@@H]1C2
[1]
  MIC: 32 µg/mL (≈ 53.8 µM)
[2]
  MIC: > 32 µg/mL
[3]
  MIC: > 32 µg/mL
[4]
  MIC: 0.063 µg/mL (≈ 0.106 µM)
[5]
  MIC: > 32 µg/mL
[6]
  MIC: 0.13 µg/mL (≈ 0.219 µM)
[7]
  MIC: 0.13 µg/mL (≈ 0.219 µM)
[8]
  MIC: > 32 µg/mL

## CN(C)c1cccc(C(=O)Nc2cc(F)c3c(c2O)C(=O)C2=C(O)[C@]4(O)C(=O)C(C(N)=O)=C(O)[C@@H](N(C)C)[C@@H]4C[C@@H]2C3)c1
[1]
  MIC: > 32 µg/mL
[2]
  MIC: > 32 µg/mL
[3]
  MIC: > 32 µg/mL
[4]
  MIC: 0.13 µg/mL (≈ 0.219 µM)
[5]
  MIC: > 32 µg/mL
[6]
  MIC: 0.13 µg/mL (≈ 0.219 µM)
[7]
  MIC: 0.13 µg/mL (≈ 0.219 µM)
[8]
  MIC: > 32 µg/mL

## CN(C)c1ccc(C(=O)Nc2cc(F)c3c(c2O)C(=O)C2=C(O)[C@]4(O)C(=O)C(C(N)=O)=C(O)[C@@H](N(C)C)[C@@H]4C[C@@H]2C3)cc1
[1]
  MIC: 2 µg/mL (≈ 3.36 µM)
[2]
  MIC: 8 µg/mL (≈ 13.5 µM)
[3]
  MIC: > 32 µg/mL
[4]
  MIC: 0.063 µg/mL (≈ 0.106 µM)
[5]
  MIC: > 32 µg/mL
[6]
  MIC: 0.063 µg/mL (≈ 0.106 µM)
[7]
  MIC: 0.063 µg/mL (≈ 0.106 µM)
[8]
  MIC: > 32 µg/mL

## CN(C)[C@@H]1C(O)=C(C(N)=O)C(=O)[C@@]2(O)C(O)=C3C(=O)c4c(O)c(NC(=O)c5cccs5)cc(F)c4C[C@H]3C[C@@H]12
[1]
  MIC: 16 µg/mL (≈ 28.7 µM)
[2]
  MIC: 16 µg/mL (≈ 28.7 µM)
[3]
  MIC: > 32 µg/mL
[4]
  MIC: 0.5 µg/mL (≈ 0.897 µM)
[5]
  MIC: > 32 µg/mL
[6]
  MIC: 0.13 µg/mL (≈ 0.233 µM)
[7]
  MIC: 0.25 µg/mL (≈ 0.448 µM)
[8]
  MIC: > 32 µg/mL

## CN(C)[C@@H]1C(O)=C(C(N)=O)C(=O)[C@@]2(O)C(O)=C3C(=O)c4c(O)c(NC(=O)c5cccnc5)cc(F)c4C[C@H]3C[C@@H]12
[1]
  MIC: 1 µg/mL (≈ 1.81 µM)
[2]
  MIC: 2 µg/mL (≈ 3.62 µM)
[3]
  MIC: > 32 µg/mL
[4]
  MIC: 16 µg/mL (≈ 29 µM)
[5]
  MIC: > 32 µg/mL
[6]
  MIC: 2 µg/mL (≈ 3.62 µM)
[7]
  MIC: 4 µg/mL (≈ 7.24 µM)
[8]
  MIC: > 32 µg/mL

## CN(C)[C@@H]1C(O)=C(C(N)=O)C(=O)[C@@]2(O)C(O)=C3C(=O)c4c(O)c(NC(=O)[C@H]5CCCN5)cc(F)c4C[C@H]3C[C@@H]12
[1]
  MIC: 0.13 µg/mL (≈ 0.239 µM)
[2]
  MIC: 0.5 µg/mL (≈ 0.918 µM)
[3]
  MIC: 4 µg/mL (≈ 7.35 µM)
[4]
  MIC: 4 µg/mL (≈ 7.35 µM)
[5]
  MIC: 32 µg/mL (≈ 58.8 µM)
[6]
  MIC: 2 µg/mL (≈ 3.67 µM)
[7]
  MIC: 2 µg/mL (≈ 3.67 µM)
[8]
  MIC: 8 µg/mL (≈ 14.7 µM)
